The labels stand for the following.
B1: Osa-1-4 twister ribozyme (parent)
chain: CCGCCUAACACUGCCAAUGCCGGUCCCAAGCCCGGAUAAAAGUGGAGGGGGCGG

This series covers variants of B1. As to the kind of experiment: self-cleavage, relative activity (ratio to wild type); higher = more cleavage; co-transcriptional. In short, it runs like this:
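The 48 positions downstream of the cleavage site in a 54-nucleotide Oryza sativa twister ribozyme template were synthesised at 97 % wild-type base and 1 % of each other base. The template was transcribed in vitro at 37 °C for 2 h, with self-cleavage allowed during transcription. Reads with or without upstream sequence after deep sequencing marked cleavage status, and relative activity is fraction cleaved normalised to wild type.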
In the case of CCGCCUAACACUGCCAAUGGCGGUCCCAAGCCCGCAUAAAAGUGGAGGGGGCGG [C20G G35C], the self-cleavage amounted to 0.28.
The result for CCGCCUAACACUGCCAAUGUCGGUCCCAAGCCCGGAUAAAAGUGGAGGGGGUGG [C20U C52U] reads 0.96; that for CCGCCUAACACUGCCAAUGUCGGUCCCAAGCCCGGAUAAAAGUGGAGGGGGAGG [C20U C52A], 0.9.
With CCGCCUAACACUGCCAAUGUCGGUCCCAAGCCCGGAUAAAAGUGGAGGGGGGGG [C20U C52G], the self-cleavage was determined as 0.89.
In the case of CCGCCUAACACUGCCAAUGGCGGUCCCAAGCCCGGAUAAAAGUGGAGGGGGCCG [C20G G53C] it was 0.03; in that of CCGCCUAACACUGCCAAUGGCGGUCCCAAGCCCGGAUAAAAGUGGAGGGGGCAG [C20G G53A], 0.06; in that of CCGCCUAACACUGCCAAUGGCGGUCCCAAGCCCGGAUAAAAGUGGAGGGGGCUG [C20G G53U], 0.04.
Regarding CCGCCUAACACUGCCAAUGGCGGUCCCAAGCCCGGAUAAAAGUGAAGGGGGCGG [C20G G45A], the self-cleavage was determined as 0.04.
The result for CCGCCUAACACUGCCAAUGGCGGUCCCAAGCCCGGAUAAAAGUGCAGGGGGCGG [C20G G45C] reads 0.03; that for CCGCCUAACACUGCCAAUGGCGGUCCCAAGCCCGGAUAAAAGUGUAGGGGGCGG [C20G G45U], 0.02.
In the case of CCGCCUAACACUGCCAAUGGCGGUCCCAAACCCGGAUAAAAGUGGAGGGGGCGG [C20G G30A] it was 0.03.
The result for CCGCCUAACACUGCCAAUGGCGGUCCCAAUCCCGGAUAAAAGUGGAGGGGGCGG [C20G G30U] reads 0.02; that for CCGCCUAACACUGCCAAUGGCGGUCCCAACCCCGGAUAAAAGUGGAGGGGGCGG [C20G G30C], 0.03; that for CCGCCUAACACUGCCAAUGUCGGUCUCAAGCCCGGAUAAAAGUGGAGGGGGCGG [C20U C26U], 0.92.
Consider CCGCCUAACACUGCCAAUGUCGGUCGCAAGCCCGGAUAAAAGUGGAGGGGGCGG [C20U C26G], for which the self-cleavage amounted to 0.24.
In the case of CCGCCUAACACUGCCAAUGUCGGUCACAAGCCCGGAUAAAAGUGGAGGGGGCGG [C20U C26A] it was 0.08; in that of CCGCCUAACACUGCCAAUGGCGGCCCCAAGCCCGGAUAAAAGUGGAGGGGGCGG [C20G U24C], 0.11; in that of CCGCCUAACACUGCCAAUGGCGGGCCCAAGCCCGGAUAAAAGUGGAGGGGGCGG [C20G U24G], 0.05.
Take CCGCCUAACACUGCCAAUGGCGGACCCAAGCCCGGAUAAAAGUGGAGGGGGCGG [C20G U24A]: the self-cleavage was found to be 0.07.
For CCGCCUAACACGGCCAAUGGCGGUCCCAAGCCCGGAUAAAAGUGGAGGGGGCGG [C20G U12G], the self-cleavage came out at 0.04.
The result for CCGCCUAACACAGCCAAUGGCGGUCCCAAGCCCGGAUAAAAGUGGAGGGGGCGG [C20G U12A] reads 0.09; that for CCGCCUAACACCGCCAAUGGCGGUCCCAAGCCCGGAUAAAAGUGGAGGGGGCGG [C20G U12C], 0.07; that for CCGCCUAACACUGCCAAUGUCGGUCCGAAGCCCGGAUAAAAGUGGAGGGGGCGG [C20U C27G], 0.08.
In the case of CCGCCUAACACUGCCAAUGUCGGUCCUAAGCCCGGAUAAAAGUGGAGGGGGCGG [C20U C27U] it was 0.26; in that of CCGCCUAACACUGCCAAUGUCGGUCCAAAGCCCGGAUAAAAGUGGAGGGGGCGG [C20U C27A], 0.23; in that of CCGCCUAACACUGCCAAUGGCGGUCCCAAGCCCGGAUAAAAGUGGAGGAGGCGG [C20G G49A], 0.05.
Take CCGCCUAACACUGCCAAUGGCGGUCCCAAGCCCGGAUAAAAGUGGAGGCGGCGG [C20G G49C]: the self-cleavage amounted to 0.03.
Turning to CCGCCUAACACUGCCAAUGGCGGUCCCAAGCCCGGAUAAAAGUGGAGGUGGCGG [C20G G49U], the self-cleavage was determined as 0.04.
CCGCCUAACACUGCCAAUGGCGGUCCCAAGCCCGGAUAAAAGUGGAGGGAGCGG [C20G G50A]: the self-cleavage was determined as 0.23.
For the variant CCGCCUAACACUGCCAAUGGCGGUCCCAAGCCCGGAUAAAAGUGGAGGGUGCGG [C20G G50U], the self-cleavage was 0.09.
Take CCGCCUAACACUGCCAAUGGCGGUCCCAAGCCCGGAUAAAAGUGGAGGGCGCGG [C20G G50C]: the self-cleavage stood at 0.06.
The result for CCGCCUAACACUGCCAAGGGCGGUCCCAAGCCCGGAUAAAAGUGGAGGGGGCGG [C20G U18G] reads 0.09; that for CCGCCUAACACUGCCAAAGGCGGUCCCAAGCCCGGAUAAAAGUGGAGGGGGCGG [C20G U18A], 0.13; that for CCGCCUAACACUGCCAACGGCGGUCCCAAGCCCGGAUAAAAGUGGAGGGGGCGG [C20G U18C], 0.2.
For the variant CCGCCUAACACUGCCAAUGGCGGUCCCAAGCCCGGAUAAAAGGGGAGGGGGCGG [C20G U43G], the self-cleavage stood at 0.09.
The result for CCGCCUAACACUGCCAAUGGCGGUCCCAAGCCCGGAUAAAAGCGGAGGGGGCGG [C20G U43C] reads 0.07; that for CCGCCUAACACUGCCAAUGGCGGUCCCAAGCCCGGAUAAAAGAGGAGGGGGCGG [C20G U43A], 0.07.
The result for CCGCCUAACACUGCCAAUGUCGGUCCCAAGCCAGGAUAAAAGUGGAGGGGGCGG [C20U C33A] reads 0.11; that for CCGCCUAACACUGCCAAUGUCGGUCCCAAGCCUGGAUAAAAGUGGAGGGGGCGG [C20U C33U], 0.77; that for CCGCCUAACACUGCCAAUGUCGGUCCCAAGCCGGGAUAAAAGUGGAGGGGGCGG [C20U C33G], 0.07.
In the case of CCGCCUAACACUGCCAAUGUCGGUCCCAAGGCCGGAUAAAAGUGGAGGGGGCGG [C20U C31G] it was 0.15; in that of CCGCCUAACACUGCCAAUGUCGGUCCCAAGACCGGAUAAAAGUGGAGGGGGCGG [C20U C31A], 0.05.
Turning to CCGCCUAACACUGCCAAUGUCGGUCCCAAGUCCGGAUAAAAGUGGAGGGGGCGG [C20U C31U], the self-cleavage came to 0.92.
The result for CCGCCUAACACUGCCAAUGUGGGUCCCAAGCCCGGAUAAAAGUGGAGGGGGCGG [C20U C21G] reads 0.26.
The result for CCGCCUAACACUGCCAAUGUUGGUCCCAAGCCCGGAUAAAAGUGGAGGGGGCGG [C20U C21U] reads 1.05; that for CCGCCUAACACUGCCAAUGUAGGUCCCAAGCCCGGAUAAAAGUGGAGGGGGCGG [C20U C21A], 0.87.
In the case of CCGCCUAACACUGCCAAUGGCGCUCCCAAGCCCGGAUAAAAGUGGAGGGGGCGG [C20G G23C] it was 0.04.
Turning to CCGCCUAACACUGCCAAUGGCGAUCCCAAGCCCGGAUAAAAGUGGAGGGGGCGG [C20G G23A], the self-cleavage stood at 0.06.
As for CCGCCUAACACUGCCAAUGGCGUUCCCAAGCCCGGAUAAAAGUGGAGGGGGCGG [C20G G23U], the self-cleavage is 0.04.

For the origin of these results see the RNAGym collection of RNA variant scans (doi:10.1002/anie.201605470).
